Data from ChEMBL document CHEMBL1140319, “The taming of capsaicin. Reversal of the vanilloid activity of N-acylvanillamines by aromatic iodination” (J Med Chem, 2005).

These molecules were tested against T1, Transient receptor potential cation channel subfamily V member 1 (Homo sapiens, UniProt Q8NER1) (assay: Inhibition of 100 nM capsaicin effect on intracellular [Ca2+] concentration in HEK293 cells expressing human TRPV1; (weak agonist activity)).
T1 sequence (Q8NER1 whole entry): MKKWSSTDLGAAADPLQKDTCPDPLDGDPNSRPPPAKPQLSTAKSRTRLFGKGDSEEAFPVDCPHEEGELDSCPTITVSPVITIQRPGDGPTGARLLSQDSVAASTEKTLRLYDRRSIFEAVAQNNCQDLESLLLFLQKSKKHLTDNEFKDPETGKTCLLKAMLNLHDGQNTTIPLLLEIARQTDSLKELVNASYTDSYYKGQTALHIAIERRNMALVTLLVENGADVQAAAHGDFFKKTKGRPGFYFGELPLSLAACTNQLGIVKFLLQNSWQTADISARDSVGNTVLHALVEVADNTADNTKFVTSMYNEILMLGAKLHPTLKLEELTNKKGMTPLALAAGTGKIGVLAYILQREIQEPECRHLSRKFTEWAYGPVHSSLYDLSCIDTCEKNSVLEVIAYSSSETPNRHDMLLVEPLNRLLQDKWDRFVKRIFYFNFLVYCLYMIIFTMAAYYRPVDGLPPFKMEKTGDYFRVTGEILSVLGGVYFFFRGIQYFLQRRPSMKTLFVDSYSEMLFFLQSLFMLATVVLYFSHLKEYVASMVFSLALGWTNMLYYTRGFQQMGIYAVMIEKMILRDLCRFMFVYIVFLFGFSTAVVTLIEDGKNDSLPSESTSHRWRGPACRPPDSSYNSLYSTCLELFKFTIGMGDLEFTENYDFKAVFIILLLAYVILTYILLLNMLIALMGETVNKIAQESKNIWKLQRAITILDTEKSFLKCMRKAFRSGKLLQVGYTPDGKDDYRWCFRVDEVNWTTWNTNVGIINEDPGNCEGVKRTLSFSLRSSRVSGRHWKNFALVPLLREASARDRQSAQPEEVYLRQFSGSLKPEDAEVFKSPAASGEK
Format: functional, cell-based
In short: (§1)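 HEK293 cells stably overexpressing human TRPV1, grown in MEM with nonessential amino acids, 10% FCS and 0.2 mM glutamine. Plated on poly-L-lysine one day before use. Loaded 2 h at 25 °C with 4 μM Fluo-3 AM plus 0.04% Pluronic, then trypsinized into Tyrode pH 7.4 in a stirred cuvette. Compounds added 10 min before 100 nM capsaicin. Fluorescence read at 25 °C (ex 488/em 540 nm). IC50 from half-maximal inhibition.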
For `CCCCCCCCC(=O)NCc1cc(OC)c(O)c(-c2cc(CNC(=O)CCCCCCCC)cc(OC)c2O)c1`, the IC50 was > 20000 nM.

Each molecule was assayed against T1, Transient receptor potential cation channel subfamily V member 1 (assay: Inhibition of 100 nM capsaicin effect on intracellular [Ca2+] concentration in HEK293 cells expressing human TRPV1).
Format: cell-based
In short: as §1, with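 “capsaicin.” for “capsaicin. Fluorescence read at 25 °C (ex 488/em 540 nm).”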
`CCCCCCCCC(=O)NCc1cc(OC)c(O)cc1I` was tested, and the IC50 was 10 nM. With `CCCCCCCCC(=O)NCc1cc(OC)c(O)cc1Cl` the IC50 was 50.3 nM. Molecule `CCCCCCCCC(=O)NCc1ccc(O)c(OC)c1NC(C)=O` has an IC50 of 9540 nM. `CCCCCCCCC(=O)NCc1cc(OC)c(O)cc1Br` was tested, and the IC50 was 16.1 nM. With `CCCCCCCCC(=O)NCc1ccc(O)c(OC)c1[N+](=O)[O-]` the IC50 was 11000 nM. For `CCCCCCCCC(=O)NCc1cc(Cl)c(O)c(OC)c1`, the IC50 was 631 nM. For `CCCCCCCCC(=O)NCc1cc(I)c(O)c(OC)c1`, the IC50 was 126 nM. `CCCCC/C=C/C/C=C/C/C=C/C/C=C/CCCC=O` gave an IC50 of 51 nM. Work on `C=C(C)[C@]12C[C@@H](C)[C@@]3(OCc4ccccc4)[C@@H](C=C(COC(=O)Cc4cc(I)c(O)c(OC)c4)C[C@]4(O)C(=O)C(C)=C[C@@H]34)[C@H]1OCO2` yielded an IC50 of 0.4 nM. `CCCCCCCCC(=O)NCc1cc(Br)c(O)c(OC)c1` was tested, and the IC50 was 252 nM. `Oc1cc2c(cc1O)CN(C(=S)NCCc1ccc(Cl)cc1)CCC2` [CAPSAZEPINE] was tested, and the IC50 was 56.2 nM.
